Measurements as given in PMC4161282 (Bioconjugate chemistry, 2013).
In brackets after ≈: the same amount, converted by molar mass. Several values for one entry are separate records, joined by “and”; a condition that tells them apart may be missing. Equal values may be shown once.

Tests used:
GFP-aldehyde 4a = GFP-aldehyde 4a (Aequorea victoria, UniProt P42212); assay: Kinetic analysis of protein labeling via oxime ligation; conditions: catalyst 100 mM, 4a 10 µM, 1 50 µM
[1] = Kinetic analysis of oxime ligation between 2-pentanone and aminooxy-dansyl 1; conditions: for kobs: 2-pentanone 5.0 mM, 1 150 µM; for kobs/kobs(aniline): vs 100 mM aniline
[2] = Effect of catalyst concentration on kobs, oxime ligation of citral with 1; conditions: citral 30 µM, 1 100 µM
[3] = Catalyst screening: oxime ligation of citral with aminooxy-dansyl 1; conditions: catalyst 25 mM; for kobs / kobs/kobs(aniline) / t1/2: citral 50 µM; for kobs: aminooxy-dansyl 1 100 µM, PB pH 7.0, rt; for kobs/kobs(aniline) / t1/2: 1 100 µM; for catalytic efficiency compared with aniline: screening
Aldehyde-GFP 4a = Aldehyde-GFP 4a (Aequorea victoria, UniProt P42212); assay: Immobilization of aldehyde-GFP 4a from crude cell lysate onto hydrazide beads; conditions: catalyst 100 mM
immobilized GFP = immobilized GFP (Aequorea victoria, UniProt P42212); assay: Kinetic analysis of hydrazone-oxime exchange; conditions: catalyst 100 mM, aminooxy fluorophore 5 1 mM
DHFR^2 M174pAcF = assay: PEGylation of ketone-containing protein with aminooxy-PEG 12; conditions: catalyst 100 mM, protein 7 µM, aminooxy-PEG 5 mM, pH 7, rt
[4] = Approximate solubility in phosphate buffer; conditions: for solubility: phosphate buffer, pH 7, aqueous buffer
aldehyde-CNTF 9 = target: T1, aldehyde-CNTF 9 (Homo sapiens, UniProt P26441); assay: Rate analysis of coupling between aldehyde-CNTF 9 and aminooxy 5; conditions: catalyst 80 mM, 9 50 µM, 5 600 µM, 5 min
T1 sequence (P26441 1-200): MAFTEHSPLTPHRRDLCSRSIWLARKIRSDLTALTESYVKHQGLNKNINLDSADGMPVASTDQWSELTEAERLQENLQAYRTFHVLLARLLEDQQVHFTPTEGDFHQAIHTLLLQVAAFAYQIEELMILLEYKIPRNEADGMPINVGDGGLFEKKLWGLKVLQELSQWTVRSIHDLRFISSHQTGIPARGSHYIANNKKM
In short: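 Run at rt and started by adding aldehyde-bearing CNTF (stock 60 µM in 50 mM Tris-HCl, pH 7.5). Aliquots were taken every 5 min into SDS loading buffer and flash-frozen in liquid nitrogen. Samples were heated at 98 °C for 4 min, then analysed by SDS-PAGE.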

[5] = phosphate buffer (0.1 M), pH 7.0, rt

SMILES | kobs ([2]; catalyst 25 mM) | kobs/[cat.] ([2]; catalyst 25 mM) | kobs ([2]; catalyst 35 mM) | kobs/[cat.] ([2]; catalyst 35 mM) | kobs ([2]; catalyst 42 mM) | kobs/[cat.] ([2]; catalyst 42 mM) | kobs/[cat.] ([2]; catalyst 50 mM) | kobs [3] | Approximate Solubility [4, 5] | kobs/kobs(aniline) [3] | catalytic efficiency compared with aniline [3] | t1/2 [3] | also measured
Nc1ccccc1 [Aniline, aniline, reference compound] | 24.3 ± 0.2 M⁻¹ s⁻¹ | 0.97 ms^−1 M^−2 | 33.5 ± 0.2 M⁻¹ s⁻¹ | 0.96 ms^−1 M^−2 | 36.9 ± 0.3 M⁻¹ s⁻¹ | 0.88 ms^−1 M^−2 | 0.97 ms^−1 M^−2 | 24.4 ± 0.5 M⁻¹ s⁻¹ | 100 mM |  |  |  | extent of reaction (labeling) in about 90 s (GFP-aldehyde 4a): < 7%; kobs (GFP-aldehyde 4a): 10.3 M⁻¹ s⁻¹; kobs ([1]; catalyst 100 mM): 0.082 M⁻¹ s⁻¹ and 0.082 ± 0.0007 M⁻¹ s⁻¹; kobs ([2]; catalyst 50 mM): 48.6 ± 0.2 M⁻¹ s⁻¹; kobs ([2]; catalyst 50 mM, listed as aniline): 48.9 M⁻¹ s⁻¹ and 48.6 M⁻¹ s⁻¹; time to complete immobilization (Aldehyde-GFP 4a): less than 45 min; kobs of immobilized protein release (immobilized GFP): 0.0159 h⁻¹; effect on PEGylation reaction rate (DHFR^2 M174pAcF): did not have a significant effect on the reaction rate; solubility ([4]; Approximate Solubility, phosphate buffer (0.1 M), pH 7.0, rt): ~100 mM (≈ 9310 µg/mL)
Nc1cccc(O)c1 [m-Aminophenol, m-aminophenol] |  |  |  |  |  |  |  | 23.9 ± 0.5 M⁻¹ s⁻¹ |  | 0.98 |  |  | 
Nc1cccc(N)c1 [m-Phenylene-diamine, m-phenylenediamine] | 38.7 ± 0.1 M⁻¹ s⁻¹ | 1.55 ms^−1 M^−2 | 58.3 ± 0.3 M⁻¹ s⁻¹ | 1.66 ms^−1 M^−2 | 65.6 ± 0.6 M⁻¹ s⁻¹ | 1.56 ms^−1 M^−2 | 1.56 ms^−1 M^−2 |  |  |  |  |  | kobs ([1]; catalyst 100 mM, listed as mPDA): 0.20 ± 0.0016 M⁻¹ s⁻¹; kobs/kobs(aniline) ([1]; catalyst 100 mM): 2.41; kobs ([1]; catalyst 300 mM): 0.36 ± 0.0042 M⁻¹ s⁻¹; kobs/kobs(aniline) ([1]; catalyst 300 mM): 4.45; kobs ([1]; catalyst 500 mM): 0.73 ± 0.0071 M⁻¹ s⁻¹; kobs/kobs(aniline) ([1]; catalyst 500 mM): 8.89; kobs ([1]; catalyst 700 mM): 1.17 ± 0.013 M⁻¹ s⁻¹; kobs/kobs(aniline) ([1]; catalyst 700 mM): 14.3; kobs ([1]; catalyst 900 mM): 1.69 ± 0.022 M⁻¹ s⁻¹; kobs/kobs(aniline) ([1]; catalyst 900 mM): 20.7; kobs ([2]; catalyst 50 mM, listed as mPDA): 78.2 ± 0.7 M⁻¹ s⁻¹; extent of protein labeling (Coomassie gel) (aldehyde-CNTF 9): almost all of the protein was labeled
Nc1ccccc1C(=O)O [o-Aminobenzoic acid, o-aminobenzoic acid] |  |  |  |  |  |  |  | 24.8 ± 0.8 M⁻¹ s⁻¹ |  | 1.01 | equal to or less efficient than aniline |  | solubility [4]: > 2000 mM
Nc1ccccc1N [o-Phenylene-diamine, o-phenylenediamine] |  |  |  |  |  |  |  | 18.1 ± 0.3 M⁻¹ s⁻¹ | very soluble (>1 M) | 0.74 | equal to or less efficient than aniline | 7.47 min | 
Nc1ccc(N)cc1 [p-Phenylene-diamine, p-phenylenediamine] |  |  |  |  |  |  |  | 29.2 ± 0.7 M⁻¹ s⁻¹ | very soluble (>1 M) | 1.20 | more efficient compared with aniline | 4.63 min | 
